Among the data in ChEMBL document CHEMBL1127521, “CCK-A-selective tetrapeptides containing lys(N epsilon)-amide residues: favorable in vivo and in vitro effects of N-methylation at the aspartyl residue” (J Med Chem, 1994) are IC50, ED50 and Hydrolysis values, retold here.

Test [1] addresses Cholecystokinin B receptor (Cavia porcellus). The test can be described thus: In vitro binding for inhibition of [125I]- Bolton-Hunter-CCK-8 binding in guinea pig cortex.
The next test deals with Rattus norvegicus. The test can be described thus: Compound was evaluated for Appetite suppression, based on intake of liquid diet by food-deprived rats for 1 h following intraperitoneal injection. Format: functional. The conditions noted are these: ip. An outline of the steps: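 Rats are food-deprived, dosed intraperitoneally, and their liquid diet intake over the following 1 h is measured as the appetite suppression read-out.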

Test [2] addresses Cholecystokinin A receptor (Cavia porcellus). As to the kind of experiment: In vitro inhibition of [125I]CCK-8 binding to guinea pig pancreas.
For test [3], the target named is T1, Cholecystokinin receptor type A (Cavia porcellus) (UniProt Q63931).
T1 sequence (whole entry): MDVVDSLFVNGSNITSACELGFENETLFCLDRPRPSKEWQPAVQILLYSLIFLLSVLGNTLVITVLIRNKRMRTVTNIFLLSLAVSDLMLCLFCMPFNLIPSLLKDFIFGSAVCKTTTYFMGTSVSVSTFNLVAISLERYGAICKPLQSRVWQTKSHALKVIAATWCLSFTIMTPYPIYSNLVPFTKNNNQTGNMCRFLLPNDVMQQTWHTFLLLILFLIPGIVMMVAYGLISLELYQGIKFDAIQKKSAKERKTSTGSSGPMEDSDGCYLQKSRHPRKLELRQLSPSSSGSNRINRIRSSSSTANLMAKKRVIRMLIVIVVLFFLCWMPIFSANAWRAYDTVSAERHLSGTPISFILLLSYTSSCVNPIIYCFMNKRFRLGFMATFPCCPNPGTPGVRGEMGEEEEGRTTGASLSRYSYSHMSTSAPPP
The test can be described thus: Percent maximal stimulation of phosphatidylinositol hydrolysis in guinea pig pancreatic acini (CCK-A receptors) relative to CCK-8. Format: functional. An outline of the steps:
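Functional CCK-A assay in guinea pig pancreatic acini. Phosphatidylinositol hydrolysis is measured and expressed as percent of the maximal stimulation produced by CCK-8.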

Square brackets hold non-standard residues; d marks the D form. Peptide text beside a SMILES is read from it. * marks the point of attachment. ξ: configuration not given here. Acryloyl(3-(3-pyridyl),E) = O=C(/C=C/c1cccnc1)*; NMeF = CN[C@@H](Cc1ccccc1)C(=O)O; ξW = NC(Cc1c[nH]c2ccccc12)C(=O)O; NMeD = CN[C@@H](CC(=O)O)C(=O)O; X1 = O=C(/C=C/c1ccc(O)cc1)*; X2 = O=C(/C=C/c1cccs1)*; Boc = CC(C)(C)OC(=O)*

As a reminder, the IC50 is the concentration that inhibits the measured activity by half. A lower IC50 goes with greater potency in that assay. As to `CN(C(=O)[C@H](CC(=O)O)NC(=O)[C@H](CCCCNC(=O)/C=C/c1cccnc1)NC(=O)[C@H](Cc1c[nH]c2ccccc12)NC(=O)OC(C)(C)C)[C@@H](Cc1ccccc1)C(N)=O` (Boc-WK(Acryloyl(3-(3-pyridyl),E))D[NMeF]-NH2) [listing 1 of 2 here], in test [1], the IC50 was 128 nM.

`CN(C(=O)[C@H](CC(=O)O)NC(=O)[C@H](CCCCNC(=O)/C=C/c1cccnc1)NC(=O)[C@H](Cc1c[nH]c2ccccc12)NC(=O)OC(C)(C)C)[C@@H](Cc1ccccc1)C(N)=O` (Boc-WK(Acryloyl(3-(3-pyridyl),E))D[NMeF]-NH2) [listing 2 of 2 here] showed an ED50 in the test with Rattus norvegicus of 2.52 µmol/kg.

With `CN(C(=O)[C@H](CCCCNC(=O)/C=C/c1cccnc1)NC(=O)[C@H](Cc1c[nH]c2ccccc12)NC(=O)OC(C)(C)C)[C@@H](CC(=O)O)C(=O)N[C@@H](Cc1ccccc1)C(N)=O` (Boc-WK(Acryloyl(3-(3-pyridyl),E))[NMeD]F-NH2) [listing 1 of 2 here], the half-maximal inhibitory concentration (IC50) in test [2] stood at 41 nM; in test [1], 10400 nM.

In turn, `CN(C(=O)[C@H](CCCCNC(=O)/C=C/c1cccnc1)NC(=O)[C@H](Cc1c[nH]c2ccccc12)NC(=O)OC(C)(C)C)[C@@H](CC(=O)O)C(=O)N[C@@H](Cc1ccccc1)C(N)=O` (Boc-WK(Acryloyl(3-(3-pyridyl),E))[NMeD]F-NH2) [listing 2 of 2 here] gave an ED50 with Rattus norvegicus of 0.036 µmol/kg.

For `CN(C(=O)[C@H](CCCCNC(=O)/C=C/c1cccnc1)NC(=O)[C@H](Cc1c[nH]c2ccccc12)NC(=O)OC(C)(C)C)[C@@H](CC(=O)O)C(=O)N(C)[C@@H](Cc1ccccc1)C(N)=O` (Boc-WK(Acryloyl(3-(3-pyridyl),E))[NMeD][NMeF]-NH2) [listing 1 of 2 here], the IC50 in test [2] came to 50 nM. This lies in the double-digit nanomolar range.

In the case of `CN(C(=O)[C@H](CCCCNC(=O)/C=C/c1cccnc1)NC(=O)[C@H](Cc1c[nH]c2ccccc12)NC(=O)OC(C)(C)C)[C@@H](CC(=O)O)C(=O)N(C)[C@@H](Cc1ccccc1)C(N)=O` (Boc-WK(Acryloyl(3-(3-pyridyl),E))[NMeD][NMeF]-NH2) [listing 2 of 2 here], in the test with Rattus norvegicus, the ED50 is 0.016 µmol/kg.

`CN(C(=O)[C@H](CC(=O)O)NC(=O)[C@H](CCCCNC(=O)/C=C/c1ccc(O)cc1)NC(=O)[C@H](Cc1c[nH]c2ccccc12)NC(=O)OC(C)(C)C)[C@@H](Cc1ccccc1)C(N)=O` (Boc-WK(X1)D[NMeF]-NH2) came in with an ED50 with Rattus norvegicus of 0.413 µmol/kg.

For the compound `CN(C(=O)[C@H](CCCCNC(=O)/C=C/c1ccc(O)cc1)NC(=O)[C@H](Cc1c[nH]c2ccccc12)NC(=O)OC(C)(C)C)[C@@H](CC(=O)O)C(=O)N[C@@H](Cc1ccccc1)C(N)=O` (Boc-WK(X1)[NMeD]F-NH2) [listing 1 of 2 here], the values for the IC50 in test [2] and in test [1] were 5 nM and 5810 nM, respectively.

`CN(C(=O)[C@H](CCCCNC(=O)/C=C/c1ccc(O)cc1)NC(=O)[C@H](Cc1c[nH]c2ccccc12)NC(=O)OC(C)(C)C)[C@@H](CC(=O)O)C(=O)N[C@@H](Cc1ccccc1)C(N)=O` (Boc-WK(X1)[NMeD]F-NH2) [listing 2 of 2 here]: the ED50 in the test with Rattus norvegicus is 0.018 µmol/kg.

For the compound `CN(C(=O)[C@H](CCCCNC(=O)/C=C/c1ccc(O)cc1)NC(=O)[C@H](Cc1c[nH]c2ccccc12)NC(=O)OC(C)(C)C)[C@@H](CC(=O)O)C(=O)N(C)[C@@H](Cc1ccccc1)C(N)=O` (Boc-WK(X1)[NMeD][NMeF]-NH2) [listing 1 of 2 here], the IC50 came to 9 nM in test [2] and 13600 nM in test [1].

The compound `CN(C(=O)[C@H](CCCCNC(=O)/C=C/c1ccc(O)cc1)NC(=O)[C@H](Cc1c[nH]c2ccccc12)NC(=O)OC(C)(C)C)[C@@H](CC(=O)O)C(=O)N(C)[C@@H](Cc1ccccc1)C(N)=O` (Boc-WK(X1)[NMeD][NMeF]-NH2) [listing 2 of 2 here] returned an ED50 in the test on Rattus norvegicus of 0.062 µmol/kg.

Take `CN(C(=O)[C@H](CC(=O)O)NC(=O)[C@H](CCCCNC(=O)/C=C/c1cccs1)NC(=O)[C@H](Cc1c[nH]c2ccccc12)NC(=O)OC(C)(C)C)[C@@H](Cc1ccccc1)C(N)=O` (Boc-WK(X2)D[NMeF]-NH2) [listing 1 of 2 here]: the IC50 in test [2] came to 18 nM; in test [1], 731 nM.

In the case of `CN(C(=O)[C@H](CC(=O)O)NC(=O)[C@H](CCCCNC(=O)/C=C/c1cccs1)NC(=O)[C@H](Cc1c[nH]c2ccccc12)NC(=O)OC(C)(C)C)[C@@H](Cc1ccccc1)C(N)=O` (Boc-WK(X2)D[NMeF]-NH2) [listing 2 of 2 here], the ED50 in the test with Rattus norvegicus worked out at 1.4 µmol/kg.

In the case of `CN(C(=O)[C@H](CCCCNC(=O)/C=C/c1cccs1)NC(=O)[C@H](Cc1c[nH]c2ccccc12)NC(=O)OC(C)(C)C)[C@@H](CC(=O)O)C(=O)N[C@@H](Cc1ccccc1)C(N)=O` (Boc-WK(X2)[NMeD]F-NH2) [listing 1 of 2 here], the IC50 in test [2] is given as 35 nM; in test [1] it was 4577 nM.

On to `CN(C(=O)[C@H](CCCCNC(=O)/C=C/c1cccs1)NC(=O)[C@H](Cc1c[nH]c2ccccc12)NC(=O)OC(C)(C)C)[C@@H](CC(=O)O)C(=O)N[C@@H](Cc1ccccc1)C(N)=O` (Boc-WK(X2)[NMeD]F-NH2) [listing 2 of 2 here], for which, in the test with Rattus norvegicus, the ED50 was determined as 0.012 µmol/kg.

For the compound `CN(C(=O)[C@H](CCCCNC(=O)/C=C/c1cccs1)NC(=O)[C@H](Cc1c[nH]c2ccccc12)NC(=O)OC(C)(C)C)[C@@H](CC(=O)O)C(=O)N(C)[C@@H](Cc1ccccc1)C(N)=O` (Boc-WK(X2)[NMeD][NMeF]-NH2) [listing 1 of 2 here], the IC50 in test [2] was 32 nM; in test [1], 10900 nM.

On to `CN(C(=O)[C@H](CCCCNC(=O)/C=C/c1cccs1)NC(=O)[C@H](Cc1c[nH]c2ccccc12)NC(=O)OC(C)(C)C)[C@@H](CC(=O)O)C(=O)N(C)[C@@H](Cc1ccccc1)C(N)=O` (Boc-WK(X2)[NMeD][NMeF]-NH2) [listing 2 of 2 here], for which the ED50 in the test with Rattus norvegicus amounted to 0.022 µmol/kg.

In test [3], `CN(C(=O)[C@H](CC(=O)O)NC(=O)[C@H](CCCCNC(=O)/C=C/c1cccnc1)NC(=O)C(Cc1c[nH]c2ccccc12)NC(=O)OC(C)(C)C)[C@@H](Cc1ccccc1)C(N)=O` (some centres not stated) (Boc-[ξW]K(Acryloyl(3-(3-pyridyl),E))D[NMeF]-NH2) registered a Hydrolysis of 88%.

On to `CN(C(=O)[C@H](CCCCNC(=O)/C=C/c1cccnc1)NC(=O)C(Cc1c[nH]c2ccccc12)NC(=O)OC(C)(C)C)[C@@H](CC(=O)O)C(=O)N[C@@H](Cc1ccccc1)C(N)=O` (some centres not stated) (Boc-[ξW]K(Acryloyl(3-(3-pyridyl),E))[NMeD]F-NH2), for which the Hydrolysis in test [3] worked out at 98%.

For the compound `CN(C(=O)[C@H](CCCCNC(=O)/C=C/c1cccnc1)NC(=O)C(Cc1c[nH]c2ccccc12)NC(=O)OC(C)(C)C)[C@@H](CC(=O)O)C(=O)N(C)[C@@H](Cc1ccccc1)C(N)=O` (some centres not stated) (Boc-[ξW]K(Acryloyl(3-(3-pyridyl),E))[NMeD][NMeF]-NH2), in test [3], the Hydrolysis came to 94%.

Consider `CN(C(=O)[C@H](CC(=O)O)NC(=O)[C@H](CCCCNC(=O)/C=C/c1ccc(O)cc1)NC(=O)C(Cc1c[nH]c2ccccc12)NC(=O)OC(C)(C)C)[C@@H](Cc1ccccc1)C(N)=O` (some centres not stated) (Boc-[ξW]K(X1)D[NMeF]-NH2), for which the Hydrolysis in test [3] came to 76%.

As for `CN(C(=O)[C@H](CCCCNC(=O)/C=C/c1ccc(O)cc1)NC(=O)C(Cc1c[nH]c2ccccc12)NC(=O)OC(C)(C)C)[C@@H](CC(=O)O)C(=O)N[C@@H](Cc1ccccc1)C(N)=O` (some centres not stated) (Boc-[ξW]K(X1)[NMeD]F-NH2), in test [3], the Hydrolysis was 101%.

In test [3], `CN(C(=O)[C@H](CCCCNC(=O)/C=C/c1ccc(O)cc1)NC(=O)C(Cc1c[nH]c2ccccc12)NC(=O)OC(C)(C)C)[C@@H](CC(=O)O)C(=O)N(C)[C@@H](Cc1ccccc1)C(N)=O` (some centres not stated) (Boc-[ξW]K(X1)[NMeD][NMeF]-NH2) showed a Hydrolysis of 91%.

Compound `CN(C(=O)[C@H](CC(=O)O)NC(=O)[C@H](CCCCNC(=O)/C=C/c1cccs1)NC(=O)C(Cc1c[nH]c2ccccc12)NC(=O)OC(C)(C)C)[C@@H](Cc1ccccc1)C(N)=O` (some centres not stated) (Boc-[ξW]K(X2)D[NMeF]-NH2) had a Hydrolysis in test [3] of 84%.

In test [3], `CN(C(=O)[C@H](CCCCNC(=O)/C=C/c1cccs1)NC(=O)C(Cc1c[nH]c2ccccc12)NC(=O)OC(C)(C)C)[C@@H](CC(=O)O)C(=O)N[C@@H](Cc1ccccc1)C(N)=O` (some centres not stated) (Boc-[ξW]K(X2)[NMeD]F-NH2) displayed a Hydrolysis of 95%.

In test [3], `CN(C(=O)[C@H](CCCCNC(=O)/C=C/c1cccs1)NC(=O)C(Cc1c[nH]c2ccccc12)NC(=O)OC(C)(C)C)[C@@H](CC(=O)O)C(=O)N(C)[C@@H](Cc1ccccc1)C(N)=O` (some centres not stated) (Boc-[ξW]K(X2)[NMeD][NMeF]-NH2) had a Hydrolysis of 93%.
